Active and inactive are the calls of the source. The rule behind the calls is not given here. Square brackets hold non-standard residues; d marks the D form. Peptide text beside a SMILES is read from it. * marks the point of attachment. Bn = c1ccc(C*)cc1; GABA = NCCCC(=O)O; βAla = NCCC(=O)O
How the values were obtained:
[1] = Noncompetitive inhibition of yeast glyoxalase 1 assessed as inhibition of product formation by double reciprocal plot method; design: species or system Saccharomyces cerevisiae
Method in brief: (§1)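 Yeast glyoxalase I, diluted to 20 µg/ml in 30% glycerin with 0.1% BSA. Assays ran at 30 °C in 0.05 M phosphate buffer, pH 6.6. Methylglyoxal, reduced glutathione, inhibitor and buffer were preincubated 3 min to form the hemimercaptal, then enzyme was added. Product formation was followed at 240 nm.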

Saccharomyces cerevisiae [2] = test: Synergistic binding affinity to active site of yeast glyoxalase 1 using hemimercaptal as substrate at 0.1 to 0.3 mM in presence of free glutathione
Method in brief: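 Yonetani–Thorell analysis with yeast glyoxalase I at 30 °C, pH 6.6 phosphate, read at 240 nm. Reciprocal velocity was plotted against inhibitor concentration at fixed hemimercaptal substrate and fixed free glutathione levels of 0.1, 2.0 or 5.0 mM.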

Saccharomyces cerevisiae [3] = test: Competitive inhibition of yeast glyoxalase 1 assessed as inhibition of product formation by double reciprocal plot method; method in brief: as §1
Saccharomyces cerevisiae [4] = test: Binding affinity to active site of yeast glyoxalase 1 using hemimercaptal as substrate at 0.005 to 0.015 mM in presence of free glutathione
[5] = Binding affinity to yeast glyoxalase 1 assessed as inhibition of product formation by double reciprocal plot method; design: species or system Saccharomyces cerevisiae; method in brief: as §1
Saccharomyces cerevisiae [6] = test: Activity of yeast glyoxalase 1; method in brief: as §1
Mus musculus = species: Mus musculus; test: Activity of mouse liver glyoxalase
[7] = Ratio of Km for yeast glyoxalase 1 to Km for mouse liver glyoxalase

## O=C(O)CCC(=O)N[C@@H](CSCc1ccc(Br)cc1)C(=O)NCC(=O)O
[1]; read-out: Ki
  Ki: 0.4 mM

## NCCC(=O)N[C@@H](CSCc1ccccc1)C(=O)NCC(=O)O (H-[βAla]-Cys(Bn)-Gly-OH)
[1]; read-out: Ki
  Ki: 5.3 mM

## NCCC(=O)N[C@@H](CSCc1ccc(Br)cc1)C(=O)NCC(=O)O
[1]; read-out: Ki
  Ki: 1.5 mM

## O=C(O)CCCC(=O)N[C@@H](CSCc1ccc(Br)cc1)C(=O)NCC(=O)O
[1]; read-out: Ki
  Ki: 0.32 mM
Saccharomyces cerevisiae [2]
  Activity: Active

## N[C@@H](CCC(=O)N[C@@H](CSCc1ccc(Br)cc1)C(=O)NCC(=O)O)C(=O)O
Saccharomyces cerevisiae [3]
  inhibition: Active
Saccharomyces cerevisiae [4]
  Activity: Active

## O=C(O)CCCC(=O)N[C@@H](CSCc1ccccc1)C(=O)NCC(=O)O
[1]; read-out: Ki
  Ki: 3 mM

## N[C@@H](CSCc1ccccc1)C(=O)NCC(=O)O
[1]
  Ki: Not Active

## O=C(O)CCC(=O)N[C@@H](CSCc1ccccc1)C(=O)NCC(=O)O
[1]; read-out: Ki
  Ki: 4.5 mM

## N[C@@H](CSCc1ccc(Br)cc1)C(=O)NCC(=O)O
[1]; read-out: Ki
  Ki: 0.58 mM

## NCCCC(=O)N[C@@H](CSCc1ccc(Br)cc1)C(=O)NCC(=O)O
[1]; read-out: Ki
  Ki: 1.2 mM

## CC(=O)C(O)SC[C@H](NC(=O)CC[C@H](N)C(=O)O)C(=O)NCC(=O)O (stereo partly drawn)
[5]
  Kd: 3.1 mM
Saccharomyces cerevisiae [3]
  inhibition: Active
Saccharomyces cerevisiae [6]
  Km: 500 µM
Mus musculus
  Km: 57 µM
[7]
  Ratio: 10

## NCCCC(=O)N[C@@H](CSCc1ccccc1)C(=O)NCC(=O)O (H-[GABA]-Cys(Bn)-Gly-OH)
[1]; read-out: Ki
  Ki: 4.1 mM
